Results on one molecule are retold here after ChEMBL document CHEMBL1153201, “Sulfonylureido thiazoles as fructose-1,6-bisphosphatase inhibitors for the treatment of type-2 diabetes” (Bioorg Med Chem Lett, 2010).

Data set [1] relates to Mus musculus. Description: Antidiabetic activity in C57BLKS db/db mouse assessed as reduction in glucose level at 100 mg/kg, po after 4 hrs relative to control. It is filed as functional. On the set-up: scale not given: the % may be the effect or the level left. The procedure, abridged:
(§1)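 Male db/db mice (13 weeks, C57BLKS background), block randomized by blood glucose, fasted 4 h, then given a single oral dose of 100 mg/kg in 0.3% Tween 80 (4 mL/kg); vehicle controls. Tail-tip blood glucose read by handheld meter at 0, 2, 4, 6 h post dose. Expressed as % lowering vs vehicle at the same time point; mixed-model statistics.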

The nature of data set [2]: Oral bioavailability in mouse at 4.8 mg/kg. It is filed as ADME, organism-based. The note with it: in vivo. The procedure, abridged: (§2)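 Mouse PK. Oral gavage at 4.8 mg/kg; oral bioavailability derived by reference to an iv bolus of 2.5 mg/kg.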
In data set [3] the target is T1, Fructose-1,6-bisphosphatase 1 (Homo sapiens, UniProt P09467).
T1 sequence (P09467 whole entry): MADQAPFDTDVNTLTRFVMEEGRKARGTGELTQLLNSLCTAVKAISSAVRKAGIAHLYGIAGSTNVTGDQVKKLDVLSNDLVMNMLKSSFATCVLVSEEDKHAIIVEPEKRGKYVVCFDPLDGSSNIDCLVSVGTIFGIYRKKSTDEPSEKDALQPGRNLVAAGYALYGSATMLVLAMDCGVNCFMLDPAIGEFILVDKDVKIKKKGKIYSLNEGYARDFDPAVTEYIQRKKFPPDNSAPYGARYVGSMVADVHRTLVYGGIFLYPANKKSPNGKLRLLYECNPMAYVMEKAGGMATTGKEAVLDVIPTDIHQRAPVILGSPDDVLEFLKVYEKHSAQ
Kind of data set: Inhibition of FBPase in human liver.

Data set [4] is described as follows: Volume of distribution at steady state in mouse at 2.5 mg/kg, iv. It is filed as ADME, organism-based. The note with it: in vivo, read-out: Vdss. On the set-up: dose 2.5 mg/kg, route intravenous. The procedure, abridged:
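Mouse given an iv bolus at 2.5 mg/kg; volume of distribution at steady state derived from plasma PK.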

In data set [5] the target is T1, Fructose-1,6-bisphosphatase 1. Kind of data set: Inhibition of FBPase in human liver in presence of fructose-2,6-bisphosphate, a substrate site inhibitor.
Data set [6] has as its target T2, Fructose-1,6-bisphosphatase 1 (Mus musculus, UniProt Q9QXD6).
T2 sequence (Q9QXD6 whole entry): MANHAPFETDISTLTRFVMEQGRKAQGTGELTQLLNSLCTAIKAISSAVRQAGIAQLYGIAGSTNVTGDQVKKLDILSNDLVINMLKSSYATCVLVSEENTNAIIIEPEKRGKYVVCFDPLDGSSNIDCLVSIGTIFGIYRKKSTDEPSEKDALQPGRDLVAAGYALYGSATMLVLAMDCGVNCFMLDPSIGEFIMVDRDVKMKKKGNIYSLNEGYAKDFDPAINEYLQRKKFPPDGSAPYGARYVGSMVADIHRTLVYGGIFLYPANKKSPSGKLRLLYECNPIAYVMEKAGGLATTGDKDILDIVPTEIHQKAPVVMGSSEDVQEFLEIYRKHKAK
Description: Inhibition of FBPase in mouse liver.

Data set [7] has as its system Mus musculus. Description: Antidiabetic activity in C57BLKS db/db mouse assessed as reduction in glucose level at 100 mg/kg, po after 2 hrs relative to control. The class given is functional. On the set-up: scale not given: the % may be the effect or the level left. In short, it runs like this:
as §1

Data set [8] is described as follows: Ratio of drug level in liver to plasma in mouse. The note with it: liver and plasma. It is filed as ADME, tissue-based.
Data set [9] can be described thus: Permeability across PAMPA membrane. The note with it: read-out: permeability. The class given is ADME. Background: The PAMPA barrier holds no transporters, so it reflects passive diffusion.
Data set [10] is described as follows: Intrinsic clearance in mouse microsomes measured per mg of protein. It is filed as ADME, Microsome. In short, it runs like this:
(§3)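 Microsomal intrinsic clearance in human or mouse liver microsomes, expressed per mg microsomal protein.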

In data set [11] the test system is Mus musculus. Kind of data set: Antidiabetic activity in C57BLKS db/db mouse assessed as reduction in glucose level at 100 mg/kg, po after 6 hrs relative to control. Set-up: scale not given: the % may be the effect or the level left. The class given is functional. The procedure, abridged:
as §1

A short description of data set [12]: Aqueous solubility of the compound. The class given is physicochemical.
Data set [13] in a line: Half life in mouse at 4.8 mg/kg. It is filed as ADME, organism-based. On the set-up: dose 4.8 mg/kg. To be noted: in vivo. In short, it runs like this: as §2
Data set [14] is described as follows: Intrinsic clearance in human microsomes measured per mg of protein. The class given is ADME, Microsome. The procedure, abridged:
as §3

The subject of data set [15] is Mus musculus. Description: Antidiabetic activity in db/db mouse assessed as reduction in glucose level at 100 mg/kg, po after 6 hrs relative to control. It is filed as functional. On the set-up: scale not given: the % may be the effect or the level left. The procedure, abridged: as §1

pEC50, pIC50: −log10 of the molar value. ≈ marks a conversion by molar mass, not a printed value.

Broadly, the bioavailability is the share of a dose that reaches the circulation, judged against a reference dose that is usually intravenous. For orientation: pIC50 means the IC50 on a negative log10 scale, so that one unit is a factor of ten. A word on the pEC50: it is the EC50 on a negative log10 scale, so that one unit is a factor of ten. By Kp is commonly meant the ratio of the level in a tissue or fluid to that in plasma or blood. In general, microsomal CLint refers to the capacity of the preparation to metabolise the compound, expressed as a volume cleared per time. For orientation: solubility means the concentration that dissolves in the medium under given conditions. For orientation: half-life means the time needed for the level to fall by half in the phase considered. With `Cc1cc(S(=O)(=O)NC(=O)Nc2ncc(Br)s2)ccc1-c1ccc(F)nc1`, the Activity in the data set with Mus musculus [1] was found to be 13%; with Mus musculus [7], 5%; in the data set with Mus musculus [11], 32%; with Mus musculus [15] it was 32%. The bioavailability in [2] was 70%. Further, the pIC50 in data set [3] is 6.89; in [5], 7.05. Further, in data set [4], the Vd was 0.1 L/kg. For the same molecule, the pEC50 in [6] is 5.00. Moreover, the concentration ratio (Kp) in data set [8] is 0.6. Also, the Papp in data set [9] was 3.6 ×10⁻⁶ cm/s. In addition, the intrinsic metabolic clearance (microsomal CLint) in [10] was 5.1 µL/min/mg; in [14], 11.4 µL/min/mg. In [12], the concentration in solution (solubility) was 465 µg/mL (≈ 987 µM). Further, the half-life in [13] was 8.1 h.
